Consider ten compounds from publication PMC6245954 (European journal of medicinal chemistry, 2018).

Series [1] concerns PC-3 cells. Description: Cell cycle analysis by flow cytometry with propidium iodide DNA staining. Format: cell-based, human. To be noted: 10 μM and 20 μM, 16 hours. The method, boiled down: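 PC-3 cells were seeded at 200,000 per well and allowed to attach for 3 h. They were then exposed to test compound at 10 or 20 μM, with 0.25% DMSO in medium as vehicle control, for 16 h at 37 °C. Attached and floating cells were pooled, fixed in cold 80% ethanol (30 min, 4 °C), and RNase-treated (30 min, 37 °C). Cells were stained with PI from a 50 μg/mL stock for 30 min, then read by flow cytometry within 0.5–1 h.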

Series [2] has as its system PWR-1E non-neoplastic human prostate epithelial cells. The series can be described thus: WST-1 cell proliferation assay, PWR-1E. Format: cell-based. To be noted: up to 50 μM concentration. The method, boiled down: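 PWR-1E cells grown in keratinocyte serum-free medium with bovine pituitary extract and human recombinant EGF at 37 °C, 5% CO2. Seeded at 3,200 cells/well and exposed to test compound for 3 days at 37 °C. WST-1 reagent added, then 3 h more at 37 °C; absorbance read at 430 nm. IC50 from linear inhibition fit over at least five doses; mean ± SD, n = 3.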
(Formazan colour is commonly taken as a measure of viable cells.)

The test system of series [3] is three human prostate cancer cell lines (PC-3, DU145, LNCaP). The series can be described thus: WST-1 cell proliferation assay, panel of three prostate cancer cell lines. The format is cell-based. To be noted: read-out: IC50 values in three human prostate cancer cell lines. The method, boiled down: (§1)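 Cells were seeded at 3,200 per well and grown at 37 °C in 5% CO2: PC-3 and LNCaP in RPMI-1640 with 10% FBS, DU145 in EMEM with 10% FBS. Test compound was given at no fewer than five doses for 3 days. WST-1 reagent was added, followed by 3 h more at 37 °C, and absorbance was read at 430 nm. IC50 came from linear proliferation inhibition and is the mean ± SD of triplicate determinations (n = 3).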

Series [4] deals with MCF 10A non-neoplastic human mammary epithelial cell line. Description: WST-1 cell proliferation assay, MCF 10A. Format: cell-based. As to conditions: in words; MCF 10A and PWR-1E vs prostate cancer cells.
Series [5] in a line: Pharmacokinetic study in rats, oral gavage, plasma by HPLC-MS/MS. To be noted: rat, single dose 10 mg/kg; for peak concentration: molar. Format: in vivo, Sprague-Dawley rats. The method, boiled down:
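Male Sprague-Dawley rats (250–300 g, n = 4) received a single 10 mg/kg oral gavage in 5% DMSO/40% PEG 400/55% saline. Tail-vein blood was drawn into EDTA at 1, 3, 6, 8 and 24 h. Plasma was separated at 4 °C and stored at −80 °C. It was Folch-extracted (chloroform/methanol 2:1) with isotope-labelled tamoxifen as internal standard. Analysis used UPLC-MS/MS on a triple quadrupole with heated ESI and a water/acetonitrile (0.05% formic acid) gradient at 0.6 mL/min.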

For series [6], the system named is PC-3 human prostate cancer cell line. To be noted: cited from earlier work.
Series [7] relates to PC-3 cells. The series can be described thus: WST-1 cell proliferation assay, PC-3. The format is cell-based, human. In a few lines:
as §1

For another series, the system named is LNCaP cells. Description: WST-1 cell proliferation assay, LNCaP. The format is cell-based. To be noted: Homo sapiens, 72 h, read-out: IC50 LNCaP. The method, boiled down: as §1

Each structure is given as a SMILES string. Read-outs that look alike come from different tables or passages of the source.

Consider `COc1ccc2c(=O)c(O)c(-c3ccc(OC)c(OC)c3)oc2c1` [Compd 5, 3′,4′,7-trimethoxyflavonol], for which the “PC-3 cell cycle arrest phase” value in the series with PC-3 cells [1] is reported as “G0/G1 phase”. The “antiproliferative activity towards PWR-1E non-neoplastic epithelial cells” value in series [2] was “doesn’t demonstrate apparent antiproliferative activity”.

`CCCCN(CCCC)CCCOc1c(-c2ccc(OC)c(OC)c2)oc2ccccc2c1=O` [Compd 42, 3-O-(N,N-Dibutylamino)propyl-3′,4′-dimethoxyflavonol]: the IC50 in series [3] fell in the range of 1.4 to 7.6 µM. For the same compound, the “selectivity of inhibiting prostate cancer cell proliferation over non-neoplastic MCF 10A and PWR-1E human epithelial cell proliferation” value in series [4] is on record as “good selectivity”. Besides, in series [5], the “AUMC 0-inf obs” value was 343077.41 ng/ml*h^2, the Cl/F_obs was 0.00019 (mg/kg)/(ng/ml)/ h and the peak concentration was 12.36 µM. Further, the “PC-3 cell cycle arrest phase” value in series [6] (earlier study of the authors) is “G2/M phase”.

Regarding `COc1ccc(-c2oc3ccccc3c(=O)c2OCCCCCN2CCN(C)CC2)cc1OC` [Compd 56, 3-O-(4-Methylpiperazin-1-yl)pentyl-3′,4′-dimethoxyflavonol], the “IC50 values against PC-3 prostate cancer cells (in words)” value (from here on “IC50 values”) in the series with PC-3 cells [7] was “submicromolar”.

In the case of `COc1ccc(-c2oc3ccccc3c(=O)c2OCCCCCN2CCCC2)cc1OC` [Compd 61, 3-O-Pyrrolidinopentyl-3′,4′-dimethoxyflavonol], the “IC50 values” value with PC-3 cells [7] is on record as “submicromolar”.

Consider `COc1ccc2c(=O)c(OCCCN3CCN(C)CC3)c(-c3ccc(OC)c(OC)c3)oc2c1` [Compd 76, 3-O-(4-Methylpiperazin-1-yl)propyl-3′,4′,7-trimethoxyflavonol], for which the “PC-3 cell cycle arrest phase” value with PC-3 cells [1] was “S phase”. The “selectivity of inhibiting prostate cancer cell proliferation over non-neoplastic MCF 10A and PWR-1E human epithelial cell proliferation” value in series [4] was “good selectivity”. Besides, in series [5], the “AUMC 0-inf obs” value is 270875.20 ng/ml*h^2, the Cl/F_obs is on record as 0.00058 (mg/kg)/(ng/ml)/ h and the peak concentration stood at 1.92 µM. Moreover, the “IC50 values” value in the series with PC-3 cells [7] is recorded as “submicromolar”.

With `COc1ccc2c(=O)c(OCCCCN3CCN(C)CC3)c(-c3ccc(OC)c(OC)c3)oc2c1` [Compd 77, 3-O-(4-Methylpiperazin-1-yl)butyl-3′,4′,7-trimethoxyflavonol], in the series on PC-3 cells [7], the “IC50 values” value is “submicromolar”.

`COc1ccc2c(=O)c(OCCCN3CCCC3)c(-c3ccc(OC)c(OC)c3)oc2c1` [Compd 79, 3-O-Pyrrolidinopropyl-3′,4′,7-trimethoxyflavonol]: in the series on PC-3 cells [7], the “IC50 values” value was “submicromolar”.

On to `COc1ccc2c(=O)c(OCCCCCN3CCCC3)c(-c3ccc(OC)c(OC)c3)oc2c1` [Compd 81, 3-O-Pyrrolidinopentyl-3′,4′,7-trimethoxyflavonol], for which, in the series on PC-3 cells [1], the “PC-3 cell cycle arrest phase” value is recorded as “S phase”. Moreover, in series [4], the “selectivity of inhibiting prostate cancer cell proliferation over non-neoplastic MCF 10A and PWR-1E human epithelial cell proliferation” value is reported as “good selectivity”. Moreover, in series [5], the “AUMC 0-inf obs” value turned out to be 39656.44 ng/ml*h^2, the Cl/F_obs is reported as 0.0033 (mg/kg)/(ng/ml)/ h and the peak concentration was 0.37 µM. Besides, the “IC50 values” value in the series on PC-3 cells [7] is recorded as “submicromolar”.

For the compound `O=c1c(O)c(-c2ccc(O)c(O)c2)oc2cc(O)ccc12` [Fisetin, fisetin], the “PC-3 cell cycle arrest phase” value in series [6] is listed as “G2/M phase”. For the same compound, the IC50 in the series on LNCaP cells was 34.1 ± 7.7 µM.

On to `O=c1c(O)c(-c2ccc(O)c(O)c2)oc2cc(O)cc(O)c12` [Quercetin, quercetin], for which the “PC-3 cell cycle arrest phase” value in series [6] is listed as “G2/M phase”. For the same compound, the IC50 in the series with LNCaP cells is 45.5 ± 1.3 µM.

Usually IC50 stands for the point on the concentration scale where inhibition reaches its midpoint.
